Experimental data from ChEMBL document CHEMBL3808358, “Rational Design of Small Peptides for Optimal Inhibition of Cyclooxygenase-2: Development of a Highly Effective Anti-Inflammatory Agent” (J Med Chem, 2016).
The source made the active and inactive calls. The calls are words filed in the database; no cut-off is given here. Residues, ends and D or L forms follow the SMILES beside them.

How the values were obtained:
[1] = test system: Mus musculus; experiment: Analgesic activity in Swiss albino mouse assessed as reduction in capsaicin-induced paw licking at 5 mg/kg, ip dosed 30 mins before capsaicin injection measured for 10 mins relative to control; type: functional
In short: (§1)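 Swiss albino mice of either sex (25-35 g), kept at 22 ± 2 °C on a 12 h light/dark cycle with free food and water. 5 animals per group. Capsaicin (1.6 μg in 20 μL) is injected into the plantar surface of the hind paw. Pain is scored as the number of paw lickings over 10 min.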

[2] = target: T1, Prostaglandin G/H synthase 2 (Homo sapiens, UniProt P35354); experiment: Inhibition of human recombinant COX2 assessed as reduction in PGH2-derived PGF2alpha using arachidonic acid as substrate preincubated for 10 mins followed by substrate addition measured after 2 mins by enzyme immunoassay
T1 sequence (P35354 whole entry): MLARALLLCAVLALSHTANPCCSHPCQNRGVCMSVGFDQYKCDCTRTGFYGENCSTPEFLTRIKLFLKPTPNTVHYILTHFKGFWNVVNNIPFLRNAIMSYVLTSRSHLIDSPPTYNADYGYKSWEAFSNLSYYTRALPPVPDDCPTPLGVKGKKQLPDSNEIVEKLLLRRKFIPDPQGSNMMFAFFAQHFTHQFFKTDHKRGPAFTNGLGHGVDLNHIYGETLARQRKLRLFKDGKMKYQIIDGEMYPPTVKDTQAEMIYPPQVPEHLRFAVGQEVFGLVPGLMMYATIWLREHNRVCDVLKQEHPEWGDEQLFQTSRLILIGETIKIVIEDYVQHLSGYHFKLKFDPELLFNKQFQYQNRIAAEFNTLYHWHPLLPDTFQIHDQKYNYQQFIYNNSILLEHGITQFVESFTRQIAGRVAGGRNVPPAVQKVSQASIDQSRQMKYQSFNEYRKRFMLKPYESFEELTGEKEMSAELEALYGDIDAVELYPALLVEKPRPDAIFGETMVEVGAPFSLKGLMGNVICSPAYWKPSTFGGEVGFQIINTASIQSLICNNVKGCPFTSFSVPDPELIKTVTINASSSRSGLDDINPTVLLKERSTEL

[3] = test system: Mus musculus; experiment: Analgesic activity in Swiss albino mouse assessed as reduction in capsaicin-induced paw licking at 5 to 10 mg/kg, ip dosed 30 mins before capsaicin injection measured for 10 mins; type: functional, organism-based; in short: as §1
[4] = test system: Mus musculus; experiment: Antiinflammatory activity in Swiss albino mouse assessed as reduction in carrageenan-induced paw edema by measuring paw thickness at 5 mg/kg, ip dosed 30 mins before carrageenan injection measured up to 300 mins by vernier calliper method relative to control; type: functional
[5] = test system: Mus musculus; experiment: Analgesic activity in Swiss albino mouse assessed as reduction in capsaicin-induced paw licking at 5 to 10 mg/kg, ip dosed 30 mins before capsaicin injection measured for 10 mins in presence of […] A23187 pre-treated 30 mins before compound dosing; type: functional, organism-based
In short: (§2)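 Mice of either sex (25-35 g), 5 per group. The modulator is given 30 min before the test compound, and capsaicin 30 min after that: substance P 10 µg/kg, L-arginine 40 mg/kg, L-NAME 20 mg/kg, veratrine 125 µg/kg, A23187 20 µg/kg, glipizide 30 µg/kg. Capsaicin is 1.6 μg in 20 μL intraplantar. Paw lickings are counted for 10 min.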

[6] = test system: Mus musculus; experiment: Analgesic activity in Swiss albino mouse assessed as reduction in capsaicin-induced paw licking at 5 to 10 mg/kg, ip dosed 30 mins before capsaicin injection measured for 10 mins in presence of ATP-sensitive potassium channel blocker glipizide pre-treated 30 mins before compound dosing; type: functional, organism-based; in short: as §2
[7] = target: T2, Prostaglandin G/H synthase 1 (Ovis aries, UniProt P05979); experiment: Inhibition of ovine COX1 assessed as reduction in PGH2-derived PGF2alpha using arachidonic acid as substrate preincubated for 10 mins followed by substrate addition measured after 2 mins by enzyme immunoassay
T2 sequence (P05979 whole entry): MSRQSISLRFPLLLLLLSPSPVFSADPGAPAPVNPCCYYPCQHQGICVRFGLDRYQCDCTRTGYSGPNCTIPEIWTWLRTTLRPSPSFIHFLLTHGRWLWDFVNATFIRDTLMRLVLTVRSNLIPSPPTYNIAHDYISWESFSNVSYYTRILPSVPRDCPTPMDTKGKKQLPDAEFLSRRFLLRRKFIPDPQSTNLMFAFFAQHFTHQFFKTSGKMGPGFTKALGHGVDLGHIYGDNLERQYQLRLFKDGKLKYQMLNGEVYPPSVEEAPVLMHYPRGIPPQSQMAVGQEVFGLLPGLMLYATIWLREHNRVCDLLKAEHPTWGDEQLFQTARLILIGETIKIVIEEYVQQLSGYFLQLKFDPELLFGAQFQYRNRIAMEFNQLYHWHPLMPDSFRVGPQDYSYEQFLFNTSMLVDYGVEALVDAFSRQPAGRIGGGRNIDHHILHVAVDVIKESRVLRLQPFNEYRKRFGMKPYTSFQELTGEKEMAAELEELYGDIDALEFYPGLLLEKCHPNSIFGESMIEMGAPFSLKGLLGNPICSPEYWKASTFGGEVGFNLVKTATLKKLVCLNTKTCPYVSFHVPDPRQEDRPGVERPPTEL
In short: (§3)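 Ovine COX-1 and human recombinant COX-2 with heme are preincubated with inhibitor for 10 min at 37 °C. Arachidonic acid is then added for 2 min at 37 °C. Prostaglandins are quantified by competitive AChE-tracer EIA, read at 420 nm. Four concentrations (10^-5 to 10^-8 M) are tested in triplicate. IC50 is taken from the dose-response curve of the mean % inhibition.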

[8] = Selectivity index, ratio of IC50 for ovine COX1 to IC50 for human recombinant COX2; in short: as §3
[9] = test system: Mus musculus; experiment: Acute toxicity in Swiss albino mouse assessed as structural abnormality in myocardium up to 2000 mg/kg, po administered as single dose through gavage measured after 14 days by haematoxylin and eosin staining based assay; type: organism-based; settings: in vivo, 336 h
In short: (§4)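 Mice given vehicle or 50, 300 or 2000 mg Kg⁻¹ after 4 h fasting, three per group, following OECD 2001 guidance. At 14 days, one control animal and one 2000 mg Kg⁻¹ animal were sacrificed. Myocardium, liver and kidney were examined histologically by H and E staining.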

[10] = target: T3, Prostaglandin G/H synthase 2 (Homo sapiens) (UniProt P35354); experiment: Binding affinity to COX2 (unknown origin) at 100 uM by isothermal titration calorimetry
T3 sequence (whole entry): T1 sequence (P35354 whole entry)
In short: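 Isothermal titration calorimetry in HEPES buffer, pH 7.4. The ligand stock is 100 μM in ethanol/HEPES (1:99). The syringe is stirred at 500 rpm and delivers 19 injections of 2 μL into the enzyme-containing cell at 120 s intervals. Heats from buffer-only control titrations are subtracted. The fit gives Ka, ΔH and ΔS. Run in triplicate.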

[11] = test system: Mus musculus; experiment: Acute toxicity in Swiss albino mouse assessed as structural abnormality in liver up to 2000 mg/kg, po administered as single dose through gavage measured after 14 days by haematoxylin and eosin staining based assay; type: organism-based; settings: in vivo, 336 h; in short: as §4
[12] = test system: Mus musculus; experiment: Analgesic activity in Swiss albino mouse assessed as reduction in formalin-induced paw flinches in neurogenic phase at 5 mg/kg, ip dosed 30 mins before formalin injection measured up to 5 mins; type: functional, organism-based
In short: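 Swiss albino mice of either sex (25-35 g). 20 μL of 2% formalin is injected into the plantar surface of the right hind paw 30 min after treatment. Hind paw flinches are counted for the neurogenic phase (0-5 min) and the inflammatory phase (15-30 min). Results are given as mean ± SEM.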

With `COC(=O)[C@H](CC(C)C)NC(=O)[C@H](Cc1ccccc1)NC(=O)CNC(=O)CN` (H-GGFL-OMe) the inhibition in vivo at 5 mg/kg [1] was 80%, the IC50 [2] was 0.06 µM and the Activity [3] was “Active”. For the same molecule, the inhibition in vivo at 5 mg/kg [4] was 60%, the Activity [5] was “Active” and the Activity [6] was “Active”. The IC50 [7] was 6 µM, the Ratio IC50 [8] was 100 and the Activity [9] was “Non-toxic”. For the same molecule, the Ka [10] was 6.1 ×10⁴ /M, the Activity [11] was “Non-toxic” and the Activity [12] was “inactive”.
